These results are taken from ChEMBL document CHEMBL4261611, “Identification of steroidal derivatives inhibiting the transformations of allopregnanolone and estradiol by 17β-hydroxysteroid dehydrogenase type 10” (Bioorg Med Chem Lett, 2018).

Series [1] addresses T1, 3-hydroxyacyl-CoA dehydrogenase type-2 (Mus musculus) (UniProt O08756).
T1 sequence (whole entry): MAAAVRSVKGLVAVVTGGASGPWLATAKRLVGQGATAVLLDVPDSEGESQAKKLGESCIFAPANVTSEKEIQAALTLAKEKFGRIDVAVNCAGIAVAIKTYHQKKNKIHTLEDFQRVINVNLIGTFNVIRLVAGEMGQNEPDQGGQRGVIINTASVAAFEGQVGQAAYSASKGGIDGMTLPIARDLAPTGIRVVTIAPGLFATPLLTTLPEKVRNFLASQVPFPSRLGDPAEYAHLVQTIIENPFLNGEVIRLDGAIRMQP
The experiment in a line: Inhibition of recombinant mouse full-length 17beta-HSD10 (2 to 261 residues) assessed as reduction in transformation of [3H]-ALLOP to 5alpha-DHP at 100 uM after 48 hrs in presence of 1 mM NAD+ cofactor by liquid scintillation counting method relative to control. The essentials:
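Screen at 100 μM inhibitor, 48 h, with 400 ng/mL purified enzyme, 1 mM NAD⁺ and 1 μM [³H]-ALLOP/ALLOP (1:99). ALLOP-to-5α-DHP conversion was expressed as % inhibition versus the no-inhibitor transformation. Results are mean ± SEM.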

Series [2] deals with T1, 3-hydroxyacyl-CoA dehydrogenase type-2 (Mus musculus). Put plainly: Inhibition of recombinant mouse full-length 17beta-HSD10 (2 to 261 residues) assessed as reduction in transformation of [14C]-E2 to E1 at 100 uM after 48 hrs in presence of 1 mM NAD+ cofactor by liquid scintillation counting method.
For series [3] the target is unchanged. Put plainly: Inhibition of recombinant mouse full-length 17beta-HSD10 (2 to 261 residues) assessed as reduction in transformation of [14C]-E2 to E1 at 300 uM after 48 hrs in presence of 1 mM NAD+ cofactor by liquid scintillation counting method relative to control. The essentials:
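Single-concentration screen at 300 μM inhibitor. Purified 17β-HSD10 (400 ng/mL), 1 mM NAD⁺, 1 μM [¹⁴C]-E2/E2 (1:9), 48 h incubation. E2-to-E1 conversion was measured and inhibition expressed relative to uninhibited transformation. Results are mean ± SEM.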

Series [4] is described as follows: Octanol/water partition co-efficient, log P of the compound. The format is physicochemical. In outline: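 Octanol/water partition coefficient calculated in silico, not measured.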
Series [5] has as its target T2, 3-hydroxyacyl-CoA dehydrogenase type-2 (Mus musculus, UniProt O08756).
T2 sequence (O08756 whole entry): T1 sequence (whole entry)
The experiment in a line: Inhibition of recombinant mouse full-length 17beta-HSD10 (2 to 261 residues) assessed as reduction in transformation of [3H]-ALLOP to 5alpha-DHP after 48 hrs in presence of 1 mM NAD+ cofactor by liquid scintillation counting method. In outline:
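Purified 17β-HSD10 (400 ng/mL), 1 mM NAD⁺, 1 μM [³H]-ALLOP/ALLOP (1:99), 48 h incubation. Oxidation to 5α-DHP was measured over a range of inhibitor concentrations to build inhibition curves and estimate IC50. Results are mean ± SEM.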

For series [6], the target named is T2, 3-hydroxyacyl-CoA dehydrogenase type-2. The experiment in a line: Inhibition of recombinant mouse full-length 17beta-HSD10 (2 to 261 residues) assessed as reduction in transformation of [14C]-E2 to E1 after 48 hrs in presence of 1 mM NAD+ cofactor by liquid scintillation counting method. In outline: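 Purified 17β-HSD10 at 400 ng/mL with 1 mM NAD⁺ and substrate [¹⁴C]-E2/E2 (1:9) at 1 μM total, incubated 48 h. E2-to-E1 oxidation was followed with radiolabel. Percent inhibition over a dose range was used for dose-response curves and IC50 estimation. Results are mean ± SEM.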

Series [7] can be described thus: Blood-brain transfer coefficient in mouse administered via perfusion. In kind it is ADME, tissue-based. The note with it: in vivo, other.
Series [8] in a line: Effect on mouse brain penetration assessed as [14C]-sucrose uptake administered via perfusion. In kind it is ADME, tissue-based. Particulars: in vivo.
Series [9] is described as follows: Solubility of the compound at 600 to 1000 uM. In kind it is physicochemical.

Calls of active or inactive are those of the source. The rule behind the calls is not given here.

By inhibition is commonly meant how much of the control response was suppressed. For orientation: logP means a log measure of how a compound divides between an organic and an aqueous phase. Lower therefore signals a more hydrophilic compound. Take `C[C@]12CC[C@](O)(CN3CCN(C(=O)c4ccc(C(=O)c5ccccc5)cc4)CC3)C[C@@H]1CC[C@@H]1[C@@H]2CC[C@]2(C)C(=O)CC[C@@H]12`: the inhibition in series [1] is 8%; in series [3], 58.8%. Besides, in series [2], the inhibition result is “inactive”. For the same compound, the logP in series [4] stood at 4.99.
The term IC50 denotes the point on the concentration scale where inhibition reaches its midpoint. For the compound `COc1cccc(CN2CCN(C[C@@]3(O)CC[C@@]4(C)[C@@H](CC[C@@H]5[C@@H]4CC[C@]4(C)C(=O)CC[C@@H]54)C3)CC2)c1`, the values for the inhibition in series [1] and in series [3] were 14.7% and 30%, respectively. Also, the IC50 in series [5] is 985 µM; in [6] it was 710 µM. In addition, the inhibition entry in series [2] was “inactive”. For the same compound, the Kin in series [7] lay in the range of 13.8 to 32.7 µL/s/g. Further, the Activity result in series [8] is reported as “Non-Toxic”. The same compound gave a lipophilicity (logP) in series [4] of 4.43.
Turning to `COc1cccc(CN2CCN(C[C@@]3(O)CC[C@@]4(C)[C@@H](CC[C@@H]5[C@@H]4CC[C@]4(C)[C@@H](O)CC[C@@H]54)C3)CC2)c1`, the inhibition was determined as 0% in series [1] and 13.7% in series [3]. In addition, the inhibition entry in series [2] is “inactive”. Besides, the logP in series [4] is 4.67.
Regarding `C[C@]12CC[C@@H]3c4ccc(O)cc4CC[C@H]3[C@@H]1CC[C@@H]2O` [ESTRADIOL], the IC50 amounted to 770 µM in series [5] and 155 µM in series [6].
On to `COc1cc(CN2CCN(C[C@@]3(O)CC[C@@]4(C)[C@@H](CC[C@@H]5[C@@H]4CC[C@]4(C)C(=O)CC[C@@H]54)C3)CC2)ccc1C`, for which the inhibition in series [1] turned out to be 12.5%; in series [3], 31%. In addition, the inhibition entry in series [2] is “inactive”. The compound further had a logP in [4] of 4.72.
In the case of `C#C[C@]1(O)CC[C@H]2[C@@H]3CC[C@H]4C[C@@](O)(CN5CCN(Cc6cccc(OC)c6)CC5)CC[C@]4(C)[C@H]3CC[C@@]21C`, the inhibition in [1] worked out at 20%; in [3], 44.5%. Further, the inhibition entry in [2] is “inactive”. For the same compound, in [4], the logP is 4.93.
On to `COc1cccc(CN2CCN(C[C@@]3(O)CC[C@@]4(C)[C@@H](CC[C@@H]5[C@@H]4CC[C@@]4(C)[C@H]5CC[C@]4(C)O)C3)CC2)c1`, for which the values for the inhibition in [1] and in [3] were 21.9% and 22.6%, respectively. The inhibition result in series [2] is “inactive”. The logP in [4] was 5.06.
For the compound `COc1cccc(CN2CCN(C[C@@]3(O)CC[C@@]4(C)[C@@H](CC[C@@H]5[C@@H]4CC[C@]4(C)[C@H](O)CC[C@@H]54)C3)CC2)c1`, the inhibition stood at 41.7% in series [1] and 31.7% in series [3]. Further, the IC50 in series [5] is 235 µM; in [6] it was 610 µM. In addition, the inhibition entry in [2] was “inactive”. For the same compound, in series [4], the logP worked out at 4.67.
Regarding `Cc1cc(C)cc(C(=O)N2CCN(C[C@@]3(O)CC[C@@]4(C)[C@@H](CC[C@@H]5[C@@H]4CC[C@]4(C)C(=O)CC[C@@H]54)C3)CC2)c1`, in series [1], the inhibition is 1.5%. For the same compound, the inhibition entry in series [2] is “inactive”. In addition, in series [4], the logP amounted to 4.86.
Turning to `CC(=O)c1cccc(C(=O)N2CCN(C[C@@]3(O)CC[C@@]4(C)[C@@H](CC[C@@H]5[C@@H]4CC[C@]4(C)C(=O)CC[C@@H]54)C3)CC2)c1`, in series [1], the inhibition was found to be 5%. Further, in [2], the inhibition result is “inactive”. Besides, in series [4], the logP stood at 3.85.
On to `C[C@]12CC[C@](O)(CN3CCN(C(=O)c4ccc(-c5ccccc5)cc4)CC3)C[C@@H]1CC[C@@H]1[C@@H]2CC[C@]2(C)C(=O)CC[C@@H]12`, for which the inhibition came to 19.3% in [1] and 29.4% in series [3]. In series [2], the inhibition entry was “inactive”. In series [4], this compound showed a logP of 5.3.
For the compound `COc1cccc(CN2CCN(C[C@@]3(O)CC[C@@]4(C)[C@@H](CC[C@@H]5[C@@H]4CC[C@]4(C)C(=O)C(C)(C)C[C@@H]54)C3)CC2)c1`, the inhibition in series [1] was found to be 11.1%; in series [3], 24.6%. Further, in [2], the inhibition result is “inactive”. In [4], this compound returned a logP of 5.57.
For the compound `CN(C)S(=O)(=O)c1ccc(NC(=S)N2CCN(C[C@@]3(O)CC[C@@]4(C)[C@@H](CC[C@@H]5[C@@H]4CC[C@]4(C)C(=O)CC[C@@H]54)C3)CC2)cc1`, the inhibition in series [1] is 13.3%; in [3], 0.3%. In [2], the inhibition entry was “inactive”. This compound returned a logP in series [4] of 3.32.
For `C[C@]12CC[C@](O)(CN3CCN(Cc4cnc5ccccc5c4)CC3)C[C@@H]1CC[C@@H]1[C@@H]2CC[C@]2(C)C(=O)CC[C@@H]12`, the figures for the inhibition in series [1] and in series [3] were 15.2% and 36.1%, respectively. The inhibition entry in series [2] is “inactive”. Further, the logP in series [4] came to 4.58.
As for `C[C@]12CC[C@](O)(CN3CCN(C(=S)NCc4cccc(C(F)(F)F)c4)CC3)C[C@@H]1CC[C@@H]1[C@@H]2CC[C@]2(C)C(=O)CC[C@@H]12`, the inhibition is 34.2% in [1] and 8.5% in [3]. The inhibition result in [2] is “inactive”. The compound further yielded a logP in series [4] of 3.85.
For the compound `CCN(C)S(=O)(=O)N1CCN(C[C@@]2(O)CC[C@@]3(C)[C@@H](CC[C@@H]4[C@@H]3CC[C@]3(C)C(=O)CC[C@@H]43)C2)CC1`, the values for the inhibition in [1] and in [3] were 0% and 10.2%, respectively. In addition, the inhibition entry in [2] is “inactive”. For the same compound, the logP in series [4] was 2.97.
On to `COc1cccc(CN2CCN(C[C@@]3(O)CC[C@@]4(C)[C@@H](CC[C@@H]5[C@@H]4CC[C@@]4(C)[C@H]5CCC4(F)F)C3)CC2)c1`, for which the results for the inhibition in [1] and in series [3] were 38.6% and 13.3%, respectively. Further, the solubility entry in [9] is “Insoluble”. Also, the inhibition result in series [2] is “inactive”. In series [4], this compound yielded a logP of 5.57.
With `CN1C(=O)CN=C(c2ccccc2)c2cc(Cl)ccc21` [DIAZEPAM], in series [7], the Kin is 50 to 60 µL/s/g.
